# Experimental data as given in ChEMBL document CHEMBL4184102, “Small molecule SUMOylation activators are novel neuroprotective agents” (Bioorg Med Chem Lett, 2018).
# Target: SUMO-activating enzyme (Homo sapiens) (UniProt Q9UBE0+Q9UBT2)
# Assay: Induction of SUMO-E1/E2 (unknown origin) mediated sumoylation of His-RanGap-1 after 30 mins by HTRF assay relative to control
# Assay type: protein-complex assay
# Set-up: concentration or dose not given beside the values
# Details: not given
row,SMILES,Activity
1,Cc1ccc(S(=O)(=O)Nc2cccc3cccnc23)cc1,29%
2,Cc1cc(C)c2nc(NNC(=O)c3cc(=O)c4ccccc4o3)sc2c1,33%
3,O=C(Nc1nc(-c2ccccn2)cs1)c1ccc(Br)s1,37%
4,CC(=O)Nc1ccc(S(=O)(=O)Nc2cccc3cccnc23)cc1,28%
5,O=C(Nc1nc(-c2ccccn2)cs1)c1ccc(Cl)s1,25%
6,O=C(Nc1nc(-c2ccccn2)cs1)C1COc2ccccc2O1 (centres undefined),53%
7,COc1cccc2sc(NNC(=O)C3COc4ccccc4O3)nc12 (centres undefined),17%
8,O=S(=O)(Nc1cccc2cccnc12)c1ccc(S(=O)(=O)N2CCCC2)cc1,43%
9,O=S(=O)(Nc1cccc2cccnc12)c1ccccc1,25%
10,Cc1ccc2sc(NNC(=O)c3cc(=O)c4ccccc4o3)nc2c1C,38%
11,O=C(Nc1nc(-c2ccccn2)cs1)c1ccc2c(c1)OCCO2,20%

# System: not listed separately
# Assay: (§1) Cytoprotective activity in rat CSM14.1 cells assessed as reduction in thapsigargin-induced ER stress-mediated cell death preincubated for 2 hrs followed by thapsigargin addition measured after 20 hrs by ATPlite assay
# Assay type: functional, cell-based
# Details: not given
# Procedure, shortened: (§2)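 Rat striatal neuroprogenitor CSM14.1 cells were trypsinized, plated in 96-well plates and held overnight at 32 °C. Cells were pretreated with compound for 2 h, then given thapsigargin in DMEM (15 μM final) for another 20 h. Viability was read as cellular ATP content. Thapsigargin without compound served as the 100% death reference and DMSO without thapsigargin as the 100% viability reference. Dose-response data are given as mean ± SEM.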
row,SMILES,EC50
1,O=C(Nc1nc(-c2ccccn2)cs1)C1COc2ccccc2O1 (centres undefined),1.2 to 9.8 µM
2,O=S(=O)(Nc1cccc2cccnc12)c1ccc(S(=O)(=O)N2CCCC2)cc1,1.2 to 9.8 µM
3,Cc1ccc2sc(NNC(=O)c3cc(=O)c4ccccc4o3)nc2c1C,1.2 to 9.8 µM

# Species on record: Rattus norvegicus
# Assay: as §1
# Assay type: functional, cell-based
# Details: not given
# Procedure, shortened: as §2
row,SMILES,Activity
1,O=C(Nc1nc(-c2ccccn2)cs1)C1COc2ccccc2O1 (centres undefined),Dose-dependent effect
2,O=S(=O)(Nc1cccc2cccnc12)c1ccc(S(=O)(=O)N2CCCC2)cc1,Dose-dependent effect
3,Cc1ccc2sc(NNC(=O)c3cc(=O)c4ccccc4o3)nc2c1C,Dose-dependent effect

# System: not listed separately
# Assay: Cytoprotective activity in BGMK cells assessed as reduction in thapsigargin-induced ER stress-mediated cell death by measuring cell viability at 10 uM preincubated for 2 hrs followed by thapsigargin addition measured after 24 hrs by CCK8 assay relative to control
# Assay type: cell-based
# Details: Chlorocebus aethiops, read-out: Activity
# Procedure, shortened: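 BGMK cells subcultured at 1.2×10^4 cells/ml, pretreated with compound 2 h, then thapsigargin 0.15 μM (150 nM) added for 24 h. Cells then washed, fed fresh complete DMEM plus CCK-8 reagent, incubated 2 h, absorbance read as viability. Salubrinal included as positive control; data as mean ± SEM.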
row,SMILES,viability at 10 µM
1,Cc1ccc(S(=O)(=O)Nc2cccc3cccnc23)cc1,52%
2,Cc1cc(C)c2nc(NNC(=O)c3cc(=O)c4ccccc4o3)sc2c1,60.3%
3,O=C(Nc1nc(-c2ccccn2)cs1)c1ccc(Br)s1,83.3%
4,CC(=O)Nc1ccc(S(=O)(=O)Nc2cccc3cccnc23)cc1,53.7%
5,O=C(Nc1nc(-c2ccccn2)cs1)c1ccc(Cl)s1,45.3%
6,O=C(Nc1nc(-c2ccccn2)cs1)C1COc2ccccc2O1 (centres undefined),81.4%
7,COc1cccc2sc(NNC(=O)C3COc4ccccc4O3)nc12 (centres undefined),38.4%
8,O=C(/C=C/c1ccccc1)NC(NC(=S)Nc1cccc2cccnc12)C(Cl)(Cl)Cl (centres undefined) [SALUBRINAL],47.2%
9,O=S(=O)(Nc1cccc2cccnc12)c1ccc(S(=O)(=O)N2CCCC2)cc1,62.4%
10,O=S(=O)(Nc1cccc2cccnc12)c1ccccc1,35.2%
11,Cc1ccc2sc(NNC(=O)c3cc(=O)c4ccccc4o3)nc2c1C,54.9%
12,O=C(Nc1nc(-c2ccccn2)cs1)c1ccc2c(c1)OCCO2,54.9%
